# Source: PubChem BioAssay
# Only some compounds are listed: those with a hit (about 4.8% of all), similar ones and a draw of the others.
# Jurkat NFkB inh: inhibitors of the PMA/ionomycin-induced NF-kB reporter in Jurkat cells; inhibition, % at 4 µM; AID 435003; 330,000 tested, 0.53% active; PMA/ionomycin-induced NF-kB luciferase reporter, luminescence; in the data active = inhibition above about 50%
# GPR7 antag: human neuropeptides B/W receptor 1 antagonism; P48145; GPR7-expressing cells, fluorescence antagonist assay; inhibition, % at 4.4 µM; 290,000 tested, 1.1% active; AID 1861; in the data active = inhibition above about 16%, passing the limit was not always enough;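 also: cells stimulated with the agonist NPW; 0% = agonist with vehicle and 100% = vehicle without agonist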
# Target sequence (P48145 whole entry, looked up): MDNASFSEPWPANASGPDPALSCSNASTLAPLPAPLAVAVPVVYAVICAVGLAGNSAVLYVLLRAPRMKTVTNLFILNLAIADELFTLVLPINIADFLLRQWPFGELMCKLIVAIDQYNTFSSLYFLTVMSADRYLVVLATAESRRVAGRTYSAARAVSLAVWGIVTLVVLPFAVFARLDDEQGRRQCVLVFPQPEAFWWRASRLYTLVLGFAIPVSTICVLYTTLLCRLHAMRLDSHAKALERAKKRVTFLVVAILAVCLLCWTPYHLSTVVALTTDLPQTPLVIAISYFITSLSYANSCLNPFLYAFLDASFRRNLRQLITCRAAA
# HSF1 inh: HSF1 inhibition | AID 2098 | NIH3T3-HGL HSE-luciferase, MG132-induced, luminescence 8 h; stronger effect = lower value | activity change, negative = inhibition, % at 7.5 µM (by protocol) | 300,000 tested, 0.77% active;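 active = more than half of replicate wells show activity change below -50%, luminescence cut by over half; inconclusive = some wells, but at most half, below -50%; inactive = no replicate well below -50%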;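 also: luciferase reports HSF-1 transcriptional activity via heat shock element; 0% = median of DMSO wells and -100% = zero luminescence signal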
# 697 NFkB inh: lowers PMA/ionomycin-induced NF-kB signal in 697 B cells | 697 B-cell NF-kB luciferase reporter, 16 h | inhibition, % at 4 µM | 330,000 tested, 0.33% active; in the data active = inhibition above about 35%
# T cruzi inh: T. cruzi replication inhibition; T. cruzi beta-gal in NIH3T3, luminescence, 90 h; inhibition, % (test concentration not listed); 300,000 tested, 1.4% active; AID 1885;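 active = mean inhibition across valid replicates above about 55%, limit read from the data; inconclusive = mean below that limit but half or more replicates reach it; inactive = mean below it, under half of replicates reach it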;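 also: signal also drops with host cell toxicity which is not excluded here; 0% = plate median of DMSO wells and 100% = zero luminescence signal; higher percent means less beta-gal luminescence so fewer parasites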
#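 System: NIH/3T3 fibroblasts plus reporter T. cruzi. Medium: DMEM plus 2% FBS. Probe or stimulus: 5000 reporter trypomastigotes per well. Compound: single 50 nL compound addition per well in DMSO. Incubation: co-culture of at least 90 h after 3 h attachment. Detection: GalScreen β-gal luminescence, detergent lysis, 60 min. Evaluation: parasite load inhibition, %.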
# HSF1 activator: increases HSF-1 driven luciferase reporter signal. NIH3T3-HGL HSF-1 luciferase reporter, MG132, 8 h; 100% = twice DMSO control signal. activation, % at 9 µM. 300,000 tested, 1.7% active. AID 504408;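 active = mean replicate activation of at least 50% with a set share of replicates each reaching 50%; inconclusive = only one of those two conditions met; inactive = mean below 50% and too few replicates reaching it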;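 also: 0% = median of the neutral control wells and 100% = twice that signal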
# Jurkat NFkB conf: lowers PMA/ionomycin-induced NF-kB signal in Jurkat cells; shares compounds with Jurkat NFkB inh; Jurkat NF-kB luciferase, 16 h; inhibition, % at 4 µM; 2,700 tested, 27% active;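 active = inhibition reaching about 45% at 4 µM in either replicate, limit read from the data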;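 also: plate controls were PMA/ionomycin stimulated DMSO wells for no effect and unstimulated DMSO wells for full effect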
# Starred values were filed as active, the others as inactive; ? = inconclusive; · = not tested or not shown.
SMILES,Jurkat NFkB inh,GPR7 antag,HSF1 inh,697 NFkB inh,T cruzi inh,HSF1 activator,Jurkat NFkB conf
COc1cc(C(=O)NC(=S)Nc2cccc(-c3cc4ccccc4oc3=O)c2)cc(OC)c1OC,11,-2,-7,-13,6,-13,·
N#CCCCSc1nnc(CSc2nc3ccccc3s2)n1-c1ccccc1,-12,6,-5,-21,13,7,·
COc1ccc(NC(=O)c2nc[nH]c2C(=O)Nc2ccccc2C)cc1,53*,2,-12,-23,16,-13,12
Cc1ccc(NC(=O)COc2coc(CN3CCc4ccccc43)cc2=O)cc1Cl,6,·,10,-25,10,7,·
COc1ccc(C(=O)NCCc2c[nH]c3ccccc23)cc1[N+](=O)[O-],-11,18,0,10,-10,4,·
Cc1cc(NCCCn2ccnc2)n2nc(-c3ccc(Cl)cc3)cc2n1,-7,8,8,-6,25,12,·
O=C1CCCc2nc(N3CCc4ccccc43)ncc21,-179,-5,-6,-231,-3,-2,-120
COc1ccc(OC)c(NC(=O)CCNC(=O)c2ccco2)c1,7,-6,-3,-6,-5,13,·
N#CC1=C(SCC(=O)c2ccccc2)NC2=C(C(=O)CCC2)C1c1ccco1 (stereo not given),10,6,14,-166,6,34,·
COc1ccc(NC(=O)CCS(=O)(=O)c2ccc(Br)s2)cc1,-5,9,-5,-9,1,10,·
Cc1cccc(-n2cnc3sc(C)c(C)c3c2=O)c1,11,-12,2,-11,-8,10,·
c1ccc(-c2noc(-c3ccc4ccccc4c3)n2)nc1,54*,0,-78*,12,7,-82,77*
COc1cc(/C=C/c2ccc3cccc(O)c3n2)cc(OC)c1OC,97*,24,7,-182,45,13,35
Cc1ccc(C)c(S(=O)(=O)c2c(C)cc(C)[nH]c2=O)c1,-39,-2,-6,-17,-16,13,·
CN1C2=CC=CC=CC2=[N+](C)C12C=CC(=[N+]([O-])[O-])C=C2[N+](=O)[O-] (stereo not given),0,-7,-5,11,15,8,·
CCOc1ccc(S(=O)(=O)N2CCN=C2c2ccccc2)cc1,54*,0,-4,-65,-7,-9,12
Cc1cc(/C=C2\C(=N)N3N=C(CC(=O)N4CCOCC4)SC3=NC2=O)c(C)n1-c1ccccc1,4,-1,-1,5,7,-15,·
COc1ccc2cc(-c3ccccc3F)ncc2c1,-186,·,·,-229,·,·,-109
COc1ccc(C2C(Oc3ccccc3)C(=O)N2c2ccc(C)c(C)c2)cc1OC (stereo not given),1,10,10,3,30,22,·
OC(Cn1nnc2ccccc21)Cn1c(C(F)(F)F)nc2ccccc21 (stereo not given),-2,0,-21,1,-4,-40,·
O=C(NCCOc1ccccc1F)C1CCC(=O)N(CCc2cccc(F)c2)C1 (stereo not given),-13,-7,0,-56,-1,-2,·
N#Cc1nc(Cc2ccccc2)oc1NCc1ccccc1,-19,-2,17,-34,-1,18,·
O=C(COc1ccc(Br)cc1)N/N=C1\SCC(=O)N1c1ccc(F)cc1,99*,-5,-7,-9,8,-1,15
CC(C)N=c1cc2n(-c3ccc(Cl)cc3)c3ccccc3nc-2cc1Nc1ccc(Cl)cc1,73*,·,-3,-24,44,·,10
Fc1ccc(Nc2ccc3ccccc3n2)c(F)c1,-211,-12,0,-242,-5,-22,-138
SMILES,Jurkat NFkB inh,GPR7 antag,HSF1 inh,697 NFkB inh,T cruzi inh,HSF1 activator,Jurkat NFkB conf
Cc1ccc(NC(=O)COC(=O)CC2CCCC2)cc1F,12,·,·,22,·,·,·
O=C(c1ccco1)N1CCN(C(=O)N2c3ccccc3Sc3ccccc32)CC1,59*,8,-29,-74,4,-42,55*
CSc1nc(N(C)NC(=O)c2ccc(F)cc2)c2ccccc2n1,51*,11,-11,-1,1,-14,33
Cc1onc(-c2ccc(Cl)cc2)c1-c1ccnc(SCC(=O)Nc2ccc(C(C)C)cc2)n1,11,-2,-3,2,53,-2,·
Nc1ccc2oc(-c3cccc(Br)c3)nc2c1,-177,2,-3,-182,5,15,-38
O=C(N/N=C/c1ccc(Sc2nc3ccccc3s2)c([N+](=O)[O-])c1)c1ccccn1,69*,7,20,6,6,6,21
